Screening data: PubChem BioAssay, several laboratories
WT yeast gro inh – growth inhibition of WT yeast, mitochondrial fusion screen; mitochondrial fusion phenotypic screen, WT strain; inhibition, % at 10 µM; hit rate 2.1% among 190,000; AID 1362; in the data active = inhibition above about 58%; tested in S. cerevisiae
Diaph act CS – activates diaphorase or chemically reduces, flagging diaphorase assay artifacts. Diaphorase/resazurin coupled assay, resorufin fluorescence, 16 min; hits give high values; 1 = vehicle wells, 0 = NADH-free wells. activation factor at 20 µM. hit rate 0.005% among 190,000;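 active = diaphorase activity raised at least twofold by the compound at 20 µM; inactive = activation factor below 2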
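test system = bacterial diaphorase enzyme (C. kluyveri) | quantity = enzyme 0.07 U/mL final | reagent = NADH substrate 0.114 mM plus resazurin dye 0.1 mM, final | incubation = 16 min enzyme reaction, ambient temperature | buffer or medium = HEPES pH 7.4 buffer with MgCl2 and Tween 20 | signal = fluorescence of resorufin, 544 nm excitation, 590 nm emission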
Diaph inh CS – counter-screen for diaphorase-based assays: diaphorase inhibitors and chemical oxidizers | AID 1217 | hit rate 0.69% among 190,000 | inhibition, % at 20 µM | diaphorase resazurin-to-resorufin fluorescence, NADH, 16 min; bacterial (C. kluyveri) enzyme, not human;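 active = primary screen inhibition at 20 µM above a set limit, cut at about 50% in these data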
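Test system: bacterial diaphorase enzyme (C. kluyveri); Quantity: 0.14 U/mL diaphorase, enzyme working solution; Times: reaction incubation of 16 min at room temperature; Measured by: fluorescence of resorufin formed from resazurin, Ex 544/Em 590 nm; Benchmarks: positive control minus NADH, DMSO neutral control.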
G6PDH counter – counter-screen for G6PDH assay hits: L. mesenteroides G6PDH inhibition; hit rate 0.12% among 200,000; AID 1020; Purified L. mesenteroides G6PDH, diaphorase/resazurin coupled fluorescence, 45 min; inhibition, % at 5 µM
Lmaj promast – Leishmania major promastigote growth inhibition. inhibition, % at 10 µM. hit rate 9% among 200,000. Leishmania major promastigotes, resazurin fluorescence viability;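 note: promastigotes grown with compound for 44 hours at 28 °C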
Of the large screens only hits and unclear results are named; the others gave an inactive call. An excerpt weighted towards active compounds, which were near 11% of everything screened. Cut-off read from the data, not from the text of the source, unless noted: active = inhibition above about 50%; inactive = the rest.

Cc1oc2ccc(Br)cc2c(=O)c1-c1nn[nH]n1	none
O=C(CSc1nc(-c2ccccc2)c(-c2ccccc2)[nH]1)N1CCN(S(=O)(=O)c2ccccc2)CC1	none
Cc1ccc(S(=O)(=O)N(CC(=O)N2CCN(c3ccc(F)cc3)CC2)C2CCCCC2)cc1	Lmaj promast 59
CC(NC(=S)NCCCN1CCOCC1)C12CC3CC(CC(C3)C1)C2 (stereo not drawn)	Lmaj promast 86
C[n+]1c2n(c3ccccc31)N=C(c1ccc(Br)cc1)CS2	Lmaj promast 96.9
O=C(O)CCNC(=O)c1ccc(Br)o1	none
CO/N=C(/CS(=O)(=O)c1ccc(C)cc1)c1ccc(OC)cc1	Lmaj promast 80
COc1cccc(-c2nn(-c3ccccc3)cc2C(=O)O)c1	none
CCOc1ccccc1CN1C(=O)c2ccccc2C1C(=O)NCC1CCCO1 (stereo not drawn)	none
N#CC1=C(N)Nc2nc3ccccc3n2C1c1ccc(Cl)cc1 (stereo not drawn)	Lmaj promast 77.0
COCCCNc1c2c3c(cccc3[nH]c1=O)C(=O)c1ccccc1-2	none
C(=N\Nc1nc2ccccc2[nH]1)/c1ccncc1	none
COc1ccccc1/C=C/CN1CCOCC1	none
Cn1nnnc1SCC(=O)Nc1ccccc1N1CCCCC1	none
Cc1ccc(NC(=O)c2ccc(OC(=O)COc3cccc(Cl)c3)cc2)cc1	none
CCS(=O)(=O)N1CCN(C2CCC(c3ccccc3)CC2)CC1 (stereo not drawn)	Lmaj promast 98.7
Cc1ccc(C(C)C)c(OCCNC(=O)c2cncc(Br)c2)c1	none
Oc1ccc(N=Nc2cccc(C(F)(F)F)c2)cc1C=Nc1ccc(N2CCOCC2)cc1	Lmaj promast 90.7
CCCN1CCN(C(=O)CCCn2c(C)c3cnn(-c4ccccc4)c(=O)c3c2C)CC1	Lmaj promast 85.0
Cc1ccc(C(=O)NNC2=Nc3cccc4cccc2c34)cc1	none
COc1cccc(-c2csc(N3CCN(C(=S)Nc4ccccc4OC)CC3)n2)c1	Lmaj promast 93
OCC1(Cc2cccc(F)c2)CCN(Cc2cccc3nccnc23)CC1	none
CCC(c1nnnn1Cc1ccc2c(c1)OCO2)N1CCN(c2ccc(OC)cc2)CC1 (stereo not drawn)	Lmaj promast 71
CCOC(=O)N/N=C/c1ccc(F)cc1	none
COc1ccc(S(=O)(=O)Nc2cccc(S(=O)(=O)N3CCCCCC3)c2)cc1	none
Cc1ccc2oc(-c3cc(NC(=O)c4ncn[nH]4)ccc3O)nc2c1	none
O=C(/C=C/c1ccc(Cl)c([N+](=O)[O-])c1)Nc1ccc(N2CCCC2)c(Cl)c1	Lmaj promast 79
CCc1nnc(NC(=O)C2Cc3ccccc3CN2S(=O)(=O)c2ccc(C)cc2)s1 (stereo not drawn)	WT yeast gro inh 79
O=C(c1cc2sccc2n1Cc1ccccc1)N1CCN(c2nc3ccccc3s2)CC1	none
CCCn1c(N)c(NCCN2CCOCC2)c(=O)n(CC(=O)NCc2ccccc2)c1=O	none
Cc1cc(OCC(=O)O)c2cccc(C)c2n1	none
COc1ccccc1NS(=O)(=O)c1ccc(NC(C)=O)cc1	none
CCN(CC)S(=O)(=O)c1ccc(Cl)c(C(=O)NCc2ccccc2Cl)c1	Lmaj promast 99
Cc1ccc(SCC(=O)O/N=C(\N)c2ccc([N+](=O)[O-])cc2)cc1	none
CCOC(=O)N1CCC(NC(=O)C2CCCN(Cc3nc(-c4cccc(Cl)c4)oc3C)C2)CC1 (stereo not drawn)	none
COc1ccc(S(=O)(=O)N2CCCCC2)cc1NC(=O)CSc1nccn1C	Lmaj promast 98.8
COc1ccc(N=Cc2nc(-c3ccco3)oc2O)cc1	none
COc1ccc(NS(=O)(=O)c2ccc(NC(=O)c3ccc(CN4CCOCC4)cc3)cc2)cc1	none (no result: Diaph act CS, Diaph inh CS)
CCCCNCC#CCOc1cc(C)ccc1C(C)C	WT yeast gro inh 73.5, Lmaj promast 94.8
Cc1ccc2[nH]c(=O)c(CN(Cc3ccc4c(c3)OCO4)Cc3nnnn3C3CCCC3)cc2c1	Lmaj promast 63.7
COC(=O)C1=CN(CC2CCCO2)C=C(C(=O)OC)C1c1ccsc1 (stereo not drawn)	none
Cc1csc(OCc2ccc(C#N)cc2)n1	none
CNc1cc(N2CCN(S(=O)(=O)N(C)C)CC2)ccc1[N+](=O)[O-]	none
c1ccc2c(N3CCCCC3)nc(N3CCCC3)nc2c1	Lmaj promast 99
CC1CC(O)(Cc2ccccc2)C(C)CN1C (stereo not drawn)	none
Clc1ccc(/C=N/Nc2ccccn2)cc1	none
O=C(Nc1ccccc1)C1=C(O)CC(c2ccc(Cl)cc2)N2CCN=C12 (stereo not drawn)	Lmaj promast 92
Nc1[nH]n2c(=O)cc(-c3ccccc3)nc2c1N=Nc1ccccc1	Diaph inh CS 67.3, Lmaj promast 98.5
COc1ccc(C)cc1S(=O)(=O)N1CCC(C(=O)NCCc2ccccc2)CC1	none
CCC(C)c1ccc(NC(=O)c2cccs2)cc1 (stereo not drawn)	none
COc1ccc2nc(Nc3nc(CSc4nnnn4-c4ccccc4)cc(=O)[nH]3)nc(C)c2c1	none
Cc1noc(/C=C/c2cccs2)c1S(=O)(=O)N1CCC(C(=O)NCCCN2CCC(C)CC2)CC1	Lmaj promast 90
COC(=O)[C@@]1(Cc2ccccc2)[C@@H]2C(=CC(=O)[C@H]2CC(=O)C(=O)N(C)C)CN1C(=O)c1ccccc1	Lmaj promast 99.8
Cc1ccc(S(=O)(=O)N2CCN(C3CCC(c4ccccc4)CC3)CC2)cc1 (stereo not drawn)	Lmaj promast 95.7
O=C(Nc1ccccc1C(=O)N/N=C/c1ccncc1)c1ccccc1	WT yeast gro inh 77.1
CC(=O)NC(=S)Nc1ccc(N2CCOCC2)c(S(=O)(=O)Nc2cc(Cl)ccc2Cl)c1	none
Cc1ccccc1-n1c(=O)c2c(n3cnnc13)-c1ccccc1CC21CCCCC1	none
COc1ccc(N=C(C)C2=C(O)c3ccccc3C2=O)cc1	Lmaj promast 56
CN1CCc2cccc3c2[C@H]1Cc1ccc(O)c(O)c1-3	Diaph inh CS 78.0
COc1ccc(C(=O)C2CCCN(C/C=C/c3ccccc3OC)C2)c(OC)c1 (stereo not drawn)	Lmaj promast 50
COC(=O)c1ccc(/C=N/NC(=O)C(=O)NCc2ccccc2)cc1	none
Cc1ccc(NC(=S)Nc2ccc(OC(F)F)c(Cl)c2)cc1Cl	WT yeast gro inh 73
C/C(=N\NC(=O)CN(c1ccccc1Br)S(C)(=O)=O)c1cccs1	none
O=C(O)CCCC(=O)N1CCN(c2nc(-c3ccccc3)c3ccccc3n2)CC1	none
Cc1ncsc1C(=O)N1CCCC(CNS(=O)(=O)c2cccs2)C1 (stereo not drawn)	none
CCc1ccccc1N1C[C@@]23C=C[C@@H](O2)C(C(=O)OCC(C)C)[C@H]3C1=O (stereo partly drawn)	WT yeast gro inh 60
CN(C)N1C(N)=C(C#N)C(c2ccsc2)C2=C1CC(C)(C)CC2=O (stereo not drawn)	none
Cc1ccccc1-n1c(SCC(=O)N/N=C/c2sccc2C)nc2ccccc2c1=O	Lmaj promast 86
CC(=O)c1cc(CN2CCC(N3CCC(C(=O)N4CCCC4)CC3)CC2)cs1	none (no result: Diaph act CS, Diaph inh CS)
CN(Cc1c(O)ccc2c1oc(=O)c1ccccc12)C1CCCCC1	Diaph inh CS 93.8
